In ChEMBL document CHEMBL3994605, “Synthesis and biological evaluation of curcumin inspired indole analogues as tubulin polymerization inhibitors” (Eur J Med Chem, 2017):
Calls of active or inactive are those of the source. No cut-off for these calls is given here.

Tests used:
PC-3 [1] = assay: Cell cycle arrest in human PC3 cells assessed as accumulation at S phase at 5 uM after 24 hrs by propidium iodide staining based flow cytometry (reference value: 3.3 to 5.58%); assay type: functional
Outline: (§1)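 PC-3 cells were seeded at 1 × 10^5 cells/mL, attached 24 h, then treated 24 h. Cells were fixed overnight in 70% ethanol in PBS. Staining used propidium iodide ([…]) with RNase A ([…]) and 0.1% Triton X-100 for 30 min at 37 °C in the dark. About 10,000 events per sample were acquired by flow cytometry.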

PC-3 [2] = assay: Induction of apoptosis in human PC3 cells assessed as chromatin condensation at 2.5 to 5 uM after 48 hrs by acridine orange/ethidium bromide staining based fluorescence microscopic method; assay type: functional, cell-based
Outline: (§2)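 PC-3 cells were plated at 25,000 per well, grown 24 h, then exposed 48 h. Cells were PBS-washed, stained with acridine orange and ethidium bromide ([…]), and imaged immediately by fluorescence microscopy (ex 488, em 550 nm) at 200×.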

MDA-MB-231 [3] = assay: Potency index, ratio of curcumin IC50 to compound IC50 for human MDA-MB-231 cells; assay type: functional
PC-3 [4] = assay: Cell cycle arrest in human PC3 cells assessed as accumulation at subG1 phase at 5 uM after 24 hrs by propidium iodide staining based flow cytometry (reference value: 4.29 to 7.23%); assay type: functional; outline: as §1
PC-3 [5] = assay: Induction of apoptosis in human PC3 cells assessed as cell membrane blebbing at 2.5 to 5 uM after 48 hrs by acridine orange/ethidium bromide staining based fluorescence microscopic method; assay type: functional; outline: as §2
PC-3 [6] = assay: Cell cycle arrest in human PC3 cells assessed as accumulation at G2/M phase at 2.5 uM after 24 hrs by propidium iodide staining based flow cytometry (reference value: 12.2 to 24.74%); assay type: functional; outline: as §1
PC-3 [7] = assay: Cell cycle arrest in human PC3 cells assessed as accumulation at G0/G1 phase at 10 uM after 24 hrs by propidium iodide staining based flow cytometry (reference value: 65.04 to 76.95%); assay type: functional; outline: as §1
PC-3 [8] = assay: Induction of apoptosis in human PC3 cells assessed as destructive fragmentation of nuclei at 2.5 to 5 uM after 48 hrs by acridine orange/ethidium bromide staining based fluorescence microscopic method; assay type: functional, cell-based; outline: as §2
PC-3 [9] = assay: Antiproliferative activity against human PC3 cells after 48 hrs by MTT assay; assay type: functional, cell-based; settings: PC-3, 48 h
Outline: (§3)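 MTT read-out. Cells were seeded at 5 × 10^3 per well in DMEM or RPMI with 10% FBS and grown 24 h at 37 °C in CO2. Compound dilutions in medium, with vehicle control, were then added for 48 h. MTT (0.5 mg/mL in medium) was given for 4 h, formazan was dissolved in DMSO, and A570 was read. IC50 was taken from concentration–response curves as mean ± SD of three experiments run in triplicate.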

PC-3 [10] = assay: Induction of apoptosis in human PC3 cells assessed as horse shoe shaped nuclei at 2.5 to 5 uM after 48 hrs by acridine orange/ethidium bromide staining based fluorescence microscopic method; assay type: functional, cell-based; outline: as §2
DU-145 [11] = assay: Antiproliferative activity against human DU145 cells after 48 hrs by MTT assay; assay type: functional, cell-based; settings: DU-145, 48 h; outline: as §3
PC-3 [12] = assay: Induction of apoptosis in human PC3 cells assessed as chromatin condensation at 2.5 to 5 uM after 48 hrs by DAPI staining based fluorescence microscopic method; assay type: functional, cell-based
Outline: (§4)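 PC-3 cells were seeded at 25,000 per well and adhered overnight, then exposed 48 h. Cells were fixed in 4% neutral buffered formalin for 20 min and permeabilized with 0.2% Triton X for 5 min. DAPI (1 mg/mL) staining ran 10 min at room temperature, followed by fluorescence microscopy (ex 350, em 460 nm) at 200×.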

PC-3 [13] = assay: Cell cycle arrest in human PC3 cells assessed as accumulation at S phase at 2.5 uM after 24 hrs by propidium iodide staining based flow cytometry (reference value: 3.3 to 5.58%); assay type: functional; outline: as §1
PC-3 [14] = assay: Induction of apoptosis in human PC3 cells assessed as nuclear fragmentation at 2.5 to 5 uM after 48 hrs by DAPI staining based fluorescence microscopic method; assay type: functional, cell-based; outline: as §4
PC-3 [15] = assay: Cell cycle arrest in human PC3 cells assessed as accumulation at G2/M phase at 10 uM after 24 hrs by propidium iodide staining based flow cytometry (reference value: 12.2 to 24.74%); assay type: functional; outline: as §1
HeLa = assay: Antiproliferative activity against human HeLa cells after 48 hrs by MTT assay; assay type: functional, cell-based; outline: as §3
PC-3 [16] = assay: Induction of apoptosis in human PC3 cells assessed as horse shoe shaped nuclei at 2.5 to 5 uM after 48 hrs by DAPI staining based fluorescence microscopic method; assay type: functional, cell-based; outline: as §4
[17] = Inhibition of porcine brain tubulin polymerization assessed as reduction in incorporation of fluorescent reporter by fluorescence based assay; design: species or system Sus scrofa
Outline: (§5)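 Cell-free mix contained porcine brain tubulin (2 mg/mL) in 80 mM PIPES pH 6.9 with 2.0 mM MgCl2, 0.5 mM EGTA, 1.0 mM GTP and glycerol, with or without compound. Polymerization was tracked as a time-dependent fluorescence rise from reporter incorporation (ex 360, em 440 nm), with nocodazole as positive control. Inhibition was scored versus the untreated control. For IC50, the concentration giving 50% inhibition of assembly was used.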

RWPE-1 = assay: Antiproliferative activity against human RWPE1 cells after 48 hrs by MTT assay; assay type: cell-based; settings: RWPE-1, 48 h; outline: as §3
PC-3 [18] = assay: Cell cycle arrest in human PC3 cells assessed as accumulation at S phase at 10 uM after 24 hrs by propidium iodide staining based flow cytometry (reference value: 3.3 to 5.58%); assay type: functional; outline: as §1
PC-3 [19] = assay: Cell cycle arrest in human PC3 cells assessed as accumulation at G2/M phase at 5 uM after 24 hrs by propidium iodide staining based flow cytometry (reference value: 12.2 to 24.74%); assay type: functional; outline: as §1
PC-3 [20] = assay: Induction of apoptosis in human PC3 cells assessed as pyknotic nuclei at 2.5 to 5 uM after 48 hrs by DAPI staining based fluorescence microscopic method; assay type: functional, cell-based; outline: as §4
DU-145 [21] = assay: Potency index, ratio of curcumin IC50 to compound IC50 for human DU145 cells; assay type: functional
PC-3 [22] = assay: Induction of apoptosis in human PC3 cells assessed as nuclear shrinkage at 2.5 to 5 uM after 48 hrs by DAPI staining based fluorescence microscopic method; assay type: functional, cell-based; outline: as §4
MDA-MB-231 [23] = assay: Antiproliferative activity against human MDA-MB-231 cells after 48 hrs by MTT assay; assay type: functional, cell-based; settings: MDA-MB-231, 48 h; outline: as §3
Sus scrofa = species: Sus scrofa; assay: Inhibition of porcine brain tubulin polymerization assessed as reduction in incorporation of fluorescent reporter at 10 uM by fluorescence based assay relative to control; outline: as §5
PC-3 [24] = assay: Induction of mitochondrial membrane potential loss in human PC3 cells assessed as ratio of green to red fluorescence at 5 uM after 24 hrs by JC1 staining based spectrofluorometric method (reference value: 0.103); assay type: functional
PC-3 [25] = assay: Cell cycle arrest in human PC3 cells assessed as accumulation at subG1 phase at 2.5 uM after 24 hrs by propidium iodide staining based flow cytometry (reference value: 4.29 to 7.23%); assay type: functional; outline: as §1
BT-549 [26] = assay: Potency index, ratio of curcumin IC50 to compound IC50 for human BT549 cells; assay type: functional
A549 = assay: Antiproliferative activity against human A549 cells after 48 hrs by MTT assay; assay type: functional, cell-based; settings: A549, 48 h; outline: as §3
BT-549 [27] = assay: Antiproliferative activity against human BT549 cells after 48 hrs by MTT assay; assay type: functional, cell-based; settings: BT-549, 48 h; outline: as §3
4T1 = assay: Antiproliferative activity against mouse 4T1 cells after 48 hrs by MTT assay; assay type: functional, cell-based; settings: 4T1, 48 h; outline: as §3
HGC-27 = assay: Antiproliferative activity against human HGC27 cells after 48 hrs by MTT assay; assay type: functional, cell-based; settings: HGC-27, 48 h; outline: as §3
PC-3 [28] = assay: Cell cycle arrest in human PC3 cells assessed as accumulation at G0/G1 phase at 5 uM after 24 hrs by propidium iodide staining based flow cytometry (reference value: 65.04 to 76.95%); assay type: functional; outline: as §1
PC-3 [29] = assay: Potency index, ratio of curcumin IC50 to compound IC50 for human PC3 cells; assay type: functional
PC-3 [30] = assay: Cell cycle arrest in human PC3 cells assessed as accumulation at G0/G1 phase at 2.5 uM after 24 hrs by propidium iodide staining based flow cytometry (reference value: 65.04 to 76.95%); assay type: functional; outline: as §1
PC-3 [31] = assay: Cell cycle arrest in human PC3 cells assessed as accumulation at subG1 phase at 10 uM after 24 hrs by propidium iodide staining based flow cytometry (reference value: 4.29 to 7.23%); assay type: functional; outline: as §1

| Compound | Activity (PC-3 [1]) | Activity (PC-3 [2]) | Ratio IC50 (MDA-MB-231 [3]) | Activity (PC-3 [4]) | Activity (PC-3 [5]) | Activity (PC-3 [6]) | Activity (PC-3 [8]) | IC50 (PC-3 [9]) | Activity (PC-3 [10]) | IC50 (DU-145 [11]) | Activity (PC-3 [12]) | Activity (PC-3 [13]) | Activity (PC-3 [14]) | IC50 (HeLa) | Activity (PC-3 [16]) | IC50 [17] | IC50 (RWPE-1) | Activity (PC-3 [19]) | Activity (PC-3 [20]) | Ratio IC50 (DU-145 [21]) | other results |
| --- | --- | --- | --- | --- | --- | --- | --- | --- | --- | --- | --- | --- | --- | --- | --- | --- | --- | --- | --- | --- | --- |
| COc1cc(/C=C/C(=O)/C=C/c2c[nH]c3ccccc23)cc(OC)c1OC | 6.2% | Active | 1.4 | 3.46% | Active | 27.04% | Active | 3.15 µM | Active | 8.92 µM | Active | 8.94% | Active | 3.31 µM | Active | 8.81 µM | 6.42 µM | 29.87% | Active | 3.2 | Activity (PC-3 [7]): 51.68%; Activity (PC-3 [15]): 31.42%; Activity (PC-3 [18]): 10.04%; Activity (PC-3 [22]): Active; IC50 (MDA-MB-231 [23]): 11.4 µM; inhibition (Sus scrofa): 57.3%; Ratio (PC-3 [24]): 0.132; Activity (PC-3 [25]): 4.74%; Ratio IC50 (BT-549 [26]): 2.8; IC50 (A549): 8.01 µM; IC50 (BT-549 [27]): 8.72 µM; IC50 (4T1): 9.79 µM; IC50 (HGC-27): 8.65 µM; Activity (PC-3 [28]): 58.52%; Ratio IC50 (PC-3 [29]): 3.9; Activity (PC-3 [30]): 58.47%; Activity (PC-3 [31]): 5.99% |
| COc1ccc(OC)c(/C=C/C(=O)/C=C/c2c[nH]c3ccccc23)c1 | 1.36% | Active | 2.6 | 1.31% | Active | 57.54% | Active | 6.34 µM | Active | 7.71 µM | Active | 2.43% | Active | 6.59 µM | Active | 10.2 µM | 18.6 µM | 55.93% | Active | 3.7 | Activity (PC-3 [22]): Active; IC50 (MDA-MB-231 [23]): 6.02 µM; inhibition (Sus scrofa): 51.7%; Ratio (PC-3 [24]): 0.135; Activity (PC-3 [25]): 0.6%; Ratio IC50 (BT-549 [26]): 2.9; IC50 (A549): 19 µM; IC50 (BT-549 [27]): 8.34 µM; IC50 (4T1): 16.1 µM; IC50 (HGC-27): 5.21 µM; Activity (PC-3 [28]): 41.11%; Ratio IC50 (PC-3 [29]): 1.9; Activity (PC-3 [30]): 38.65% |
